Measured values as given in ChEMBL document CHEMBL1136045, “Synthesis, in vitro receptor binding, and in vivo evaluation of fluorescein and carbocyanine peptide-based optical contrast agents” (J Med Chem, 2002).

Biological target: Somatostatin receptor
Assay: In vitro binding affinity of [111In]DTPA-[Y3]-octreotate to somatostatin receptor in the rat pancreatic tumor cell line, […]
Procedure, shortened: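 Competition binding on CA20948 rat pancreatic cell membranes with the tracer [111In]-DTPA-[Y3]-octreotate and increasing concentrations of unlabeled competitor. Incubation 90 min at room temperature, then filtration and buffer washes. Filter-bound radioactivity was gamma-counted, and IC50 came from a four-parameter curve fit. Specific activity of the radiolabeled peptide was >1400 Ci/mmol.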

Compound	IC50 [nM]
C[C@@H](O)[C@H](NC(=O)[C@H]1CSSC[C@H](NC(=O)[C@@H](Cc2ccccc2)NC(=O)CC/N=C(\S)Nc2ccc3c(c2)C(=O)OC32c3ccc(O)cc3Oc3cc(O)ccc32)C(=O)N[C@@H](Cc2ccc(O)cc2)C(=O)N[C@H](Cc2c[nH]c3ccccc23)C(=O)N[C@@H](CCCCN)C(=O)N[C@H]([C@@H](C)O)C(=O)N1)C(=O)O	> 1000
C[C@@H](O)[C@H](NC(=O)[C@H]1CSSC[C@H](NC(=O)[C@@H](Cc2ccccc2)NC(=O)C(N)CCCC/N=C(\S)Nc2ccc3c(c2)C(=O)OC32c3ccc(O)cc3Oc3cc(O)ccc32)C(=O)N[C@@H](Cc2ccc(O)cc2)C(=O)N[C@H](Cc2c[nH]c3ccccc23)C(=O)N[C@@H](CCCCN)C(=O)N[C@H]([C@@H](C)O)C(=O)N1)C(=O)O (stereo not given in full)	187.8
C[C@@H](O)[C@H](NC(=O)[C@H]1CSSC[C@H](NC(=O)[C@@H](Cc2ccccc2)NC(=O)C(CCCC/N=C(/S)Nc2ccc3c(c2)C(=O)OC32c3ccc(O)cc3Oc3cc(O)ccc32)NC(=O)CN2CCN(CC(=O)O)CCN(CC(=O)O)CCN(CC(=O)O)CC2)C(=O)N[C@@H](Cc2ccc(O)cc2)C(=O)N[C@H](Cc2c[nH]c3ccccc23)C(=O)N[C@@H](CCCCN)C(=O)N[C@H]([C@@H](C)O)C(=O)N1)C(=O)O (stereo not given in full)	10.3

The remaining lines, values ahead:

IC50 [nM]	Compound
285.2	C[C@@H](O)[C@H](NC(=O)[C@H]1CSSC[C@H](NC(=O)[C@@H](Cc2ccccc2)NC(=O)CNC(=O)[C@H](CO)NC(=O)CNC(=S)Nc2ccc3c(c2)C(=O)OC32c3ccc(O)cc3Oc3cc(O)ccc32)C(=O)N[C@@H](Cc2ccc(O)cc2)C(=O)N[C@H](Cc2c[nH]c3ccccc23)C(=O)N[C@@H](CCCCN)C(=O)N[C@H]([C@@H](C)O)C(=O)N1)C(=O)O
1.9	C[C@@H](O)[C@H](NC(=O)[C@H]1CSSC[C@H](NC(=O)[C@@H](Cc2ccccc2)NC(=O)CN(CCN(CCN(CC(=O)O)CC(=O)O)CC(=O)O)CC(=O)O)C(=O)N[C@@H](Cc2ccc(O)cc2)C(=O)N[C@H](Cc2c[nH]c3ccccc23)C(=O)N[C@@H](CCCCN)C(=O)N[C@H]([C@@H](C)O)C(=O)N1)C(=O)O
